Source: article PMC7928716 (Science Signaling, 2021)
Square brackets hold non-standard residues; d marks the D form. Peptide text beside a SMILES is read from it. * marks the point of attachment. FITC = O=C1OC2(c3ccc(O)cc3Oc3cc(O)ccc32)c2ccc(NC(=S)*)cc21; pY = N[C@@H](Cc1ccc(OP(=O)(O)O)cc1)C(=O)O; pT = C[C@@H](OP(=O)(O)O)[C@H](N)C(=O)O; pS = N[C@@H](COP(=O)(O)O)C(=O)O

Tests used:
AP2 μ2 = target: T1, AP2 μ2 (Homo sapiens, UniProt Q96CW1); experiment: FP saturation; assay type: binding
T1 sequence (Q96CW1 160-435): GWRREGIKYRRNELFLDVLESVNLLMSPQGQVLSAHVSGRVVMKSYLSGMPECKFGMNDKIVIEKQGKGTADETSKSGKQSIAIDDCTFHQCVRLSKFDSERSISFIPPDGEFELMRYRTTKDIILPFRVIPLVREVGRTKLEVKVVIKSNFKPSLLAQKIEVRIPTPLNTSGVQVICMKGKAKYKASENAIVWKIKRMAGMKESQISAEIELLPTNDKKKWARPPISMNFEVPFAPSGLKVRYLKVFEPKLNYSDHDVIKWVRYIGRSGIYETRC
In short: (§1)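 GST-tagged domains were expressed in E. coli BL21-Gold (DE3) (IPTG induction, 16 h at 18°C) and purified on glutathione beads. The tag was removed with thrombin, and domains were dialysed into 50 mM sodium phosphate pH 7.4 with 1 mM DTT. Probes were FITC-ATG9A4–14 (AP2 μ2) and FITC-SQSTM1335–344 (ATG8 domains). 5 nM labelled peptide was mixed with an equal volume of a protein dilution series at room temperature and read without preincubation. KD came from a quadratic fit, in technical triplicates.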

FYN SH2 = FYN SH2 (Homo sapiens, UniProt P06241); experiment: FP saturation; assay type: binding
Sequence of FYN SH2 (P06241 142-251): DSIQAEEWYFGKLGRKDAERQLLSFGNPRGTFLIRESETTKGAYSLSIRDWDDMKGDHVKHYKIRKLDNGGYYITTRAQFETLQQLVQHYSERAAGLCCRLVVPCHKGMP
In short: (§2)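 The SH2 domain was expressed GST-tagged in E. coli. The tag was cleaved with HRV 3C and the protein dialysed into 50 mM sodium phosphate pH 7.4 with 1 mM DTT. KD came from a quadratic fit, in technical triplicates.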

NCK1 SH2 = NCK1 SH2 (Homo sapiens, UniProt P16333); experiment: FP saturation; assay type: binding
LYN SH2 = LYN SH2 (Homo sapiens, UniProt P07948); experiment: FP saturation; assay type: binding
Sequence of LYN SH2 (P07948 127-234): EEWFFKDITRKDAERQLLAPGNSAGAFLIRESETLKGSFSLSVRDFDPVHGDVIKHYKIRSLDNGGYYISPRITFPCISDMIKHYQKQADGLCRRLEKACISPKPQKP
In short: as §2

MAP1LC3A ATG8 [1] = target: T2, MAP1LC3A ATG8 (Homo sapiens, UniProt Q9H492); experiment: FP saturation; assay type: binding
MAP1LC3B ATG8 [2] = target: T3, MAP1LC3B ATG8 (Homo sapiens, UniProt Q9GZQ8); experiment: FP saturation; assay type: binding
In short: as §1

GABARAP ATG8 [3] = target: T4, GABARAP ATG8 (Homo sapiens, UniProt O95166); experiment: FP saturation; assay type: binding
T4 sequence (O95166 2-115): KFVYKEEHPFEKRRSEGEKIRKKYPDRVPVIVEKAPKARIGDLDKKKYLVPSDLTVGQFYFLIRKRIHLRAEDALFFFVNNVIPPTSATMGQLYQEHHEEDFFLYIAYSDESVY

GABARAPL2 ATG8 [4] = target: T5, GABARAPL2 ATG8 (Homo sapiens, UniProt P60520); experiment: FP saturation; assay type: binding
T5 sequence (P60520 2-115): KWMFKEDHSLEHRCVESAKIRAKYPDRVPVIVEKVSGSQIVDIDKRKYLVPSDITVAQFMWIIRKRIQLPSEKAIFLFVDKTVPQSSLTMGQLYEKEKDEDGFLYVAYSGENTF
In short: as §1

DOK1 PTB = target: T6, DOK1 PTB (Homo sapiens, UniProt Q99704); experiment: FP saturation; assay type: binding
T6 sequence (Q99704 151-256): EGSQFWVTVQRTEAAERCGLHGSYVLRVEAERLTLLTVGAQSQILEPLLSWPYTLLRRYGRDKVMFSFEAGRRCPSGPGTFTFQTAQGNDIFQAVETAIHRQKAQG
In short: (§3)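 Direct FP saturation used GST-tagged PTB domains (the talin entry is the PTB-like FERM lobe), expressed in E. coli at 18°C for 16 h. GST was removed with thrombin and the protein dialysed into 50 mM sodium phosphate pH 7.4 with 1 mM DTT. KD came from a quadratic fit, in technical triplicates.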

FRS2 PTB = target: T7, FRS2 PTB (Homo sapiens, UniProt Q8WU20); experiment: FP saturation; assay type: binding
T7 sequence (Q8WU20 8-136): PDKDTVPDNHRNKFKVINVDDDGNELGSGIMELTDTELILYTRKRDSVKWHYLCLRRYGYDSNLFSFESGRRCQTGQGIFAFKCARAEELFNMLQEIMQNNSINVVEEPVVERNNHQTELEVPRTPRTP
In short: as §3

IRS1 PTB = target: T8, IRS1 PTB (Homo sapiens, UniProt P35568); experiment: FP saturation; assay type: binding
T8 sequence (P35568 157-267): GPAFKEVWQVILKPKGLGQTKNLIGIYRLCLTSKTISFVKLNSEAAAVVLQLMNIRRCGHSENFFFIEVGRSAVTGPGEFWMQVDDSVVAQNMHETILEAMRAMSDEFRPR
In short: as §3

TLN2 PTB = TLN2 PTB (Homo sapiens, UniProt Q9Y4G6); experiment: FP saturation; assay type: binding
Sequence of TLN2 PTB (Q9Y4G6 309-401): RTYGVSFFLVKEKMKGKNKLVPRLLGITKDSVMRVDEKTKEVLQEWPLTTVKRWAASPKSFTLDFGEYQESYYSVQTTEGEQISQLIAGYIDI
In short: as §3

SNX17 FERM = target: T9, SNX17 FERM (Mus musculus, UniProt Q8BVL3); experiment: FP saturation; assay type: binding
T9 sequence (Q8BVL3 109-388): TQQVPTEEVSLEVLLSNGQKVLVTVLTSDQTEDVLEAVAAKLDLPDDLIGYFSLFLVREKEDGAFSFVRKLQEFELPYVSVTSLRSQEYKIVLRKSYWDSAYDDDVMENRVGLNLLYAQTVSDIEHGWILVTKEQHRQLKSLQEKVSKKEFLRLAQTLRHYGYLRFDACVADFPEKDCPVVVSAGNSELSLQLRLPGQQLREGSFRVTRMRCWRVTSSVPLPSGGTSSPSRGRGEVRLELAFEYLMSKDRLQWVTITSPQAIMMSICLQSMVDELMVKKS
In short: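 The FERM domain was expressed GST-tagged in E. coli BL21-Gold (DE3) at 18°C. The tag was removed with TEV protease and the protein dialysed into 50 mM sodium phosphate pH 7.4 with 1 mM DTT. Direct FP used 5 nM FITC-labeled peptide with a protein dilution series at room temperature and no preincubation. KD came from a quadratic fit, in technical triplicates.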

SARS-CoV-2 = conditions: study repurposing approved compounds; cited from earlier work
MAP1LC3A ATG8 [5] = target: T2, MAP1LC3A ATG8; experiment: FP displacement of FITC-SQSTM1_335–344 from MAP1LC3A ATG8; assay type: binding
In short: (§4)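 GST-tagged ATG8 domains were expressed in E. coli BL21-Gold (DE3) with 1 mM IPTG at OD600 0.7 for 16 h at 18°C. They were glutathione-bead purified, thrombin-cleaved overnight at 4°C, and dialysed into 50 mM sodium phosphate pH 7.4 with 1 mM DTT. Domain level for displacement was set from FITC-SQSTM1 saturation curves. Unlabeled peptides were in phosphate buffer. FP was read at room temperature and KI calculated.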

MAP1LC3B ATG8 [6] = target: T3, MAP1LC3B ATG8; experiment: FP displacement of FITC-SQSTM1_335–344 from MAP1LC3B ATG8; assay type: binding
In short: as §4

MAP1LC3C ATG8 = MAP1LC3C ATG8 (Homo sapiens, UniProt Q9BXW4); experiment: FP displacement of FITC-SQSTM1_335–344 from MAP1LC3C ATG8; assay type: binding
Sequence of MAP1LC3C ATG8 (Q9BXW4 2-125): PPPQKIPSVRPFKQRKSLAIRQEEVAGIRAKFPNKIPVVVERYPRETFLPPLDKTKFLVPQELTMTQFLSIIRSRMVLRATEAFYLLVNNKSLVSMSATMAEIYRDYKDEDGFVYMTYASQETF
In short: as §4

GABARAPL2 ATG8 [7] = target: T5, GABARAPL2 ATG8; experiment: FP displacement of FITC-SQSTM1_335–344 from GABARAPL2 ATG8; assay type: binding
In short: as §4

GABARAP ATG8 [8] = target: T4, GABARAP ATG8; experiment: FP displacement of FITC-SQSTM1_335–344 from GABARAP ATG8; assay type: binding
In short: as §4

Row | SMILES | Ki (MAP1LC3A ATG8 [5]) [µM] | Ki (MAP1LC3B ATG8 [6]) [µM] | Ki (MAP1LC3C ATG8) [µM] | Ki (GABARAPL2 ATG8 [7]) [µM] | further results
1 | CC[C@H](C)[C@H](NC(=O)[C@H](CC(=O)O)NC(=O)[C@@H](NC(=O)[C@H](CO)NC(=O)[C@H](C)NC(=O)[C@H](Cc1ccc(O)cc1)NC(=O)[C@@H]1CCCN1C(=O)[C@H](CC(N)=O)NC(=O)[C@H](CCC(=O)O)NC(=O)CNC(=O)[C@H](CO)NC(=O)[C@H](CCCNC(=N)N)NC(=S)Nc1ccc2c(c1)C(=O)OC21c2ccc(O)cc2Oc2cc(O)ccc21)[C@@H](C)CC)C(=O)N[C@@H](CO)C(=O)N[C@@H](CCCCN)C(=O)NCC(=O)N[C@@H](CCC(=O)O)C(N)=O [ACE2_775–790 Unphos.] ({FITC}-RSGENPYASIDISKGE-NH2) |  |  |  |  | Kd (AP2 μ2): ~60 µM; Kd (FYN SH2): > 100 µM; Kd (NCK1 SH2): > 100 µM; Kd (LYN SH2): > 100 µM; Kd (MAP1LC3A ATG8 [1]): > 100 µM; Kd (MAP1LC3B ATG8 [2]): > 100 µM; Kd (GABARAP ATG8 [3]): > 100 µM; Kd (GABARAPL2 ATG8 [4]): > 100 µM
2 | C[C@@H](O)[C@H](NC(=O)[C@H](CC(N)=O)NC(=O)[C@H](CCC(N)=O)NC(=O)[C@H](Cc1ccccc1)NC(=O)CNC(=O)[C@@H]1CCCN1C(=O)[C@H](CC(N)=O)NC(=O)[C@H](CC(N)=O)NC(=O)[C@H](CCC(=O)O)NC(=O)CNC(=O)[C@H](CCCCN)NC(=O)[C@H](CO)NC(=S)Nc1ccc2c(c1)C(=O)OC21c2ccc(O)cc2Oc2cc(O)ccc21)C(N)=O [ACE2_787–798] ({FITC}-SKGENNPGFQNT-NH2) |  |  |  |  | Kd (DOK1 PTB): > 100 µM; Kd (FRS2 PTB): > 100 µM; Kd (IRS1 PTB): > 100 µM; Kd (TLN2 PTB): > 100 µM; Kd (SNX17 FERM): ~100 µM
3 | Cc1cccc(/C=N/Nc2cc(N3CCOCC3)nc(OCCc3ccccn3)n2)c1 [apilimod] |  |  |  |  | inhibition of viral replication (SARS-CoV-2): potent inhibitor of viral replication
4 | CC[C@H](C)[C@H](NC(=O)[C@H](CC(N)=O)NC(=O)[C@@H](NC(=O)[C@H](Cc1ccccc1)NC(=O)[C@@H](NC(=O)[C@H](COP(=O)(O)O)NC(=O)[C@@H](NC(=O)[C@H](C)NC(=O)[C@H](CCC(=O)O)NC(=O)[C@H](CCCCN)NC(C)=O)[C@@H](C)O)[C@@H](C)O)[C@@H](C)O)C(=O)N[C@H](C(=O)N[C@@H](Cc1ccc(O)cc1)C(=O)N[C@@H](CCCNC(=N)N)C(=O)NCC(N)=O)[C@@H](C)O [pSer^778] (Ac-KEAT[pS]TFTNITYRG-NH2) | 29.4 ± 0.5 | > 100 | 16.1 ± 0.5 | 80 ± 5 | 
5 | CC[C@H](C)[C@H](NC(=O)[C@H](CC(N)=O)NC(=O)[C@@H](NC(=O)[C@H](Cc1ccccc1)NC(=O)[C@@H](NC(=O)[C@H](CO)NC(=O)[C@@H](NC(=O)[C@H](C)NC(=O)[C@H](CCC(=O)O)NC(=O)[C@H](CCCCN)NC(C)=O)[C@@H](C)OP(=O)(O)O)[C@@H](C)O)[C@@H](C)O)C(=O)N[C@H](C(=O)N[C@@H](Cc1ccc(O)cc1)C(=O)N[C@@H](CCCNC(=N)N)C(=O)NCC(N)=O)[C@@H](C)O [pThr^777] (Ac-KEA[pT]STFTNITYRG-NH2) | > 100 | > 100 | 73 ± 4 |  | Ki (GABARAP ATG8 [8]): 47 ± 3 µM
6 | CC[C@H](C)[C@H](NC(=O)[C@H](CC(N)=O)NC(=O)[C@@H](NC(=O)[C@H](Cc1ccccc1)NC(=O)[C@@H](NC(=O)[C@H](CO)NC(=O)[C@@H](NC(=O)[C@H](C)NC(=O)[C@H](CCC(=O)O)NC(=O)[C@H](CCCCN)NC(C)=O)[C@@H](C)O)[C@@H](C)OP(=O)(O)O)[C@@H](C)O)C(=O)N[C@H](C(=O)N[C@@H](Cc1ccc(OP(=O)(O)O)cc1)C(=O)N[C@@H](CCCNC(=N)N)C(=O)NCC(N)=O)[C@@H](C)O [pThr^779/pTyr^785] (Ac-KEATS[pT]FTNIT[pY]RG-NH2) | 8.5 ± 0.5 | 15 ± 1 | 8 ± 2 |  | Ki (GABARAP ATG8 [8]): 17.8 ± 0.8 µM
7 | CC[C@H](C)[C@H](NC(=O)[C@H](CC(N)=O)NC(=O)[C@@H](NC(=O)[C@H](Cc1ccccc1)NC(=O)[C@@H](NC(=O)[C@H](CO)NC(=O)[C@@H](NC(=O)[C@H](C)NC(=O)[C@H](CCC(=O)O)NC(=O)[C@H](CCCCN)NC(C)=O)[C@@H](C)O)[C@@H](C)OP(=O)(O)O)[C@@H](C)O)C(=O)N[C@H](C(=O)N[C@@H](Cc1ccc(O)cc1)C(=O)N[C@@H](CCCNC(=N)N)C(=O)NCC(N)=O)[C@@H](C)O [pThr^779] (Ac-KEATS[pT]FTNITYRG-NH2) | > 100 | > 100 | 82 ± 3 | > 100 | 
8 | CC[C@H](C)[C@H](NC(=O)[C@H](CC(N)=O)NC(=O)[C@@H](NC(=O)[C@H](Cc1ccccc1)NC(=O)[C@@H](NC(=O)[C@H](CO)NC(=O)[C@@H](NC(=O)[C@H](C)NC(=O)[C@H](CCC(=O)O)NC(=O)[C@H](CCCCN)NC(C)=O)[C@@H](C)O)[C@@H](C)O)[C@@H](C)O)C(=O)N[C@H](C(=O)N[C@@H](Cc1ccc(OP(=O)(O)O)cc1)C(=O)N[C@@H](CCCNC(=N)N)C(=O)NCC(N)=O)[C@@H](C)O [pTyr^785] (Ac-KEATSTFTNIT[pY]RG-NH2) | 38 ± 2 | 81 ± 2 | 83 ± 4 | 89 ± 12 | 
